# Laboratory results published in ChEMBL document CHEMBL6153064, “Structure-based discovery of novel diarylpyrimidines as potent and selective Non-Nucleoside reverse transcriptase inhibitors: From CH(CN)-Biphenyl-Diarylpyrimidines to CNNH2-Biphenyl-Diarylpyrimidines” (Eur J Med Chem, 2025).
# pEC50, pIC50: −log10 of the molar value.
# How the values were obtained:
# [1] = test system: Human immunodeficiency virus 1; experiment: Antiviral activity against HIV-1 harboring Y188L mutant infected in human MT4 cells assessed as inhibition of virus-induced cytopathic effect by MTT assay; details: Human immunodeficiency virus 1, MT4
# [2] = test system: Human immunodeficiency virus 1; experiment: Antiviral activity against HIV-1 harboring E138K mutant infected in human MT4 cells […]; type: functional, organism-based; details: Human immunodeficiency virus 1, MT4
# [3] = Cytotoxicity against human MT4 cells by MTT assay; type: toxicity, cell-based
# [4] = test system: Human immunodeficiency virus 1; experiment: Antiviral activity against wild type HIV-1 IIIB infected in human MT4 cells […]; type: functional, organism-based; details: Human immunodeficiency virus 1, IIIB
# [5] = test system: Human immunodeficiency virus 1; experiment: Antiviral activity against HIV-1 harboring K103N mutant infected in human MT4 cells […]; type: functional, organism-based; details: Human immunodeficiency virus 1, MT4
# [6] = target: Human immunodeficiency virus type 1 reverse transcriptase (Human immunodeficiency virus 1, UniProt Q72547); experiment: Inhibition of wild type HIV-1 Reverse transcriptase
# [7] = Selectivity index, ratio of CC50 for cytotoxicity against human MT4 cells to EC50 for antiviral activity against wild type HIV-1 IIIB infected in human MT4 cells; type: toxicity, cell-based; details: read-out: Ratio CC50/EC50
# In short: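 Selectivity index calculated as CC50/EC50 ratio, both values from MTT viability readout in MT-4 cells, antiviral arm using wild-type HIV-1 IIIB.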
# [8] = test system: Human immunodeficiency virus 1; experiment: Antiviral activity against HIV-1 harboring Y181C mutant infected in human MT4 cells […]; type: functional, organism-based; details: Human immunodeficiency virus 1, MT4
# [9] = test system: Human immunodeficiency virus 1; experiment: Antiviral activity against HIV-1 harboring L100I mutant infected in human MT4 cells […]; type: functional, organism-based; details: Human immunodeficiency virus 1, MT4
# [10] = target: Human immunodeficiency virus type 1 reverse transcriptase (Human immunodeficiency virus 1) (UniProt Q72547); experiment: Potency index, ratio of Nevirapine IC50 to test compound IC50 for inhibition of wild type HIV-1 Reverse transcriptase
# [11] = Stability in human plasma assessed as parent compound remaining measured immediately; type: ADME, cell-free; details: read-out: Stability
# [12] = Metabolic stability in human microsomes assessed as intrinsic clearance; type: ADME, Microsome; details: read-out: CLH
# In short: (§1)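 Incubation with human liver microsomes; half-life obtained from depletion fit (R² reported), intrinsic clearance expressed per mg microsomal protein (μL/min/mg) and scaled to liver (mL/min/kg).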
# [13] = Stability in human plasma assessed as parent compound remaining measured at 300 mins; type: ADME, cell-free; details: read-out: Stability
# [14] = Stability in human plasma assessed as half life; type: ADME, cell-free
# [15] = Stability in human plasma assessed as parent compound remaining measured at 30 mins; type: ADME, cell-free; details: read-out: Stability
# [16] = Stability in human plasma assessed as parent compound remaining measured at 60 mins; type: ADME, cell-free; details: read-out: Stability
# [17] = Stability in human plasma assessed as parent compound remaining measured at 120 mins; type: ADME, cell-free; details: read-out: Stability
# [18] = Stability in human plasma assessed as parent compound remaining measured at 15 mins; type: ADME, cell-free; details: read-out: Stability
# [19] = Metabolic stability in human liver microsomes assessed as half life; type: ADME, Microsome
# In short: as §1
Structure (SMILES),pEC50 [1],pEC50 [2],CC50 [3] [µM],pEC50 [4],pEC50 [5],pIC50 [6],selectivity ratio [7],pEC50 [8],pEC50 [9],Ratio IC50 [10],remaining at 0 min [11] [%],microsomal CLint [12] [µL/min/mg],remaining at 5 h [13] [%],half-life [14] [h],remaining at 0.5 h [15] [%],remaining at 1 h [16] [%],remaining at 2 h [17] [%],remaining at 0.25 h [18] [%],half-life [19] [h]
C/N=C(/c1ccnc(Nc2ccc(C#N)cc2)n1)c1ccc(-c2ccc(C#N)cc2)cc1C(F)(F)F,5.52,6.54,119,7.46,6.38,6.74,3280,6.36,6.45,,,,,,,,,,
CNC(c1ccnc(Nc2ccc(C#N)cc2)n1)c1ccc(-c2ccc(C#N)cc2)cc1C (configuration not stated),5.04,6.55,12,7.48,6.13,6.82,367,5.96,5.61,,,,,,,,,,
CNC(c1ccnc(Nc2ccc(C#N)cc2)n1)c1ccc(-c2ccc(C#N)cc2)cc1C(F)(F)F (configuration not stated),5.12,6.74,15,7.41,5.87,6.31,363,5.93,5.61,1.5,,,,,,,,,
Cc1cc(/C=C/C#N)cc(C)c1Nc1ccnc(Nc2ccc(C#N)cc2)n1 [RILPIVIRINE],,,,,,,,,,,100,108,97.4,> 5,99.4,99.3,95.3,102,
N#Cc1ccc(Nc2nccc(/C(=N/N)c3ccc(-c4ccc(C#N)cc4)cc3Cl)n2)cc1,6.11,7.12,212,8.22,7.31,7.44,33300,7.17,7.66,,,,,,,,,,
Cc1cc(C#N)cc(C)c1Oc1nc(Nc2ccc(C#N)cc2)nc(N)c1Br [ETRAVIRINE],7.70,,> 4.6,,,,,,,,100,21.1,78.5,> 5,95.4,97,92.1,102,1.09
CNC(c1ccnc(Nc2ccc(C#N)cc2)n1)c1ccc(-c2ccc(C#N)cc2)cc1OC (configuration not stated),5.14,6.65,13,7.44,6.03,6.02,354,5.89,5.63,0.78,,,,,,,,,
CNC(c1ccnc(Nc2ccc(C#N)cc2)n1)c1ccc(-c2ccc(C#N)cc2)cc1F (configuration not stated),< 4.90,6.43,13,7.19,4.98,6.11,196,5.72,≤ 4.96,0.96,,,,,,,,,
N#Cc1ccc(Nc2nccc(/C(=N/N)c3c(F)cc(-c4ccc(C#N)cc4)cc3F)n2)cc1,< 4.64,7.42,23,8.05,7.36,7.51,2480,7.19,7.80,,,,,,,,,,
CNC(c1ccnc(Nc2ccc(C#N)cc2)n1)c1ccc(-c2ccc(C#N)cc2)cc1OC(F)(F)F (configuration not stated),≤ 5.14,6.49,18,7.25,5.84,5.70,313,5.65,5.71,0.38,,,,,,,,,
N#Cc1ccc(Nc2nccc(/C(=N/N)c3ccc(-c4ccc(C#N)cc4)cc3F)n2)cc1,< 4.34,6.71,> 46,8.15,6.90,7.70,> 6210,6.68,7.16,,,,,,,,,,
C/N=C(/c1ccnc(Nc2ccc(C#N)cc2)n1)c1ccc(-c2ccc(C#N)cc2)cc1Cl,5.42,7.29,> 45,8.22,6.89,7.16,> 7140,6.72,6.83,,,,,,,,,,
C/N=C(/c1ccnc(Nc2ccc(C#N)cc2)n1)c1ccc(-c2ccc(C#N)cc2)cc1OC(F)(F)F,4.70,6.91,> 251,7.89,6.55,6.66,> 19100,6.44,6.52,,,,,,,,,,
C/N=C(/c1ccnc(Nc2ccc(C#N)cc2)n1)c1ccc(-c2ccc(C#N)cc2)cc1OC,5.35,7.08,16,8.10,6.77,7.21,1960,6.53,6.53,,,,,,,,,,
Cc1cc(-c2ccc(C#N)cc2)ccc1/C(=N\N)c1ccnc(Nc2ccc(C#N)cc2)n1,6.35,7.89,> 291,8.15,7.77,7.64,> 45000,7.33,7.80,,,,,,,,,,
N#Cc1ccc(Nc2nccc(/C(=N/N)c3ccc(-c4ccc(C#N)cc4)cc3OC(F)(F)F)n2)cc1,5.83,6.47,171,7.40,6.74,7.14,4310,6.59,6.74,,,,,,,,,,
N#Cc1ccc(Nc2nccc(/C(=N/N)c3ccc(-c4ccc(C#N)cc4)cc3C(F)(F)F)n2)cc1,5.94,7.17,68,7.51,6.97,7.24,2170,6.87,7.24,,,,,,,,,,
C/N=C(/c1ccnc(Nc2ccc(C#N)cc2)n1)c1ccc(-c2ccc(C#N)cc2)cc1C,< 4.33,7.09,> 47,7.92,6.43,7.24,> 3940,6.38,5.81,,,,,,,,,,
